Test results as given in ChEMBL document CHEMBL3286120, “Design and synthesis of novel soluble 2,5-diketopiperazine derivatives as potential anticancer agents” (Eur J Med Chem, 2014).

How the values were obtained:
MCF7 = experiment: Cytotoxicity against human MCF7 cells assessed as reduction in cell viability after 72 hrs by CCK8 assay; type: functional, cell-based
In short: (§1)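 Cells kept in RPMI or DMEM with 10% FBS and 1% penicillin/streptomycin at 37 °C in 5% CO2. Seeded at 400-800 cells/well in 384-well plates and exposed to varying compound concentrations, with solution-only control, for 72 h. CCK8 reagent added, then absorbance read at 450 nm. Plinabulin and TSA were positive controls. Mean SD of three experiments.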

A549 = experiment: Cytotoxicity against human A549 cells assessed as reduction in cell viability after 72 hrs by CCK8 assay; type: functional, cell-based; in short: as §1
NCI-H1975 = experiment: Cytotoxicity against human NCI-H1975 cells assessed as reduction in cell viability after 72 hrs by CCK8 assay; type: functional, cell-based; in short: as §1
HL-60 = experiment: Cytotoxicity against human HL60 cells assessed as reduction in cell viability after 72 hrs by CCK8 assay; type: functional, cell-based; in short: as §1
K562 = experiment: Cytotoxicity against human K562 cells assessed as reduction in cell viability after 72 hrs by CCK8 assay; type: functional, cell-based; in short: as §1
U-937 = experiment: Cytotoxicity against human U937 cells assessed as reduction in cell viability after 72 hrs by CCK8 assay; type: functional, cell-based; in short: as §1
HeLa = experiment: Cytotoxicity against human HeLa cells assessed as reduction in cell viability after 72 hrs by CCK8 assay; type: functional, cell-based; in short: as §1
[1] = Cytotoxicity against human HuH7 cells assessed as reduction in cell viability after 72 hrs by CCK8 assay; type: functional, cell-based, Huh-7; in short: as §1
MOLT-4 = experiment: Cytotoxicity against human MOLT4 cells assessed as reduction in cell viability after 72 hrs by CCK8 assay; type: functional, cell-based; in short: as §1
[2] = Cytotoxicity against human BGC823 cells assessed as reduction in cell viability after 72 hrs by CCK8 assay; type: functional, cell-based, BGC-823; in short: as §1
[3] = Homo sapiens, MCF7, 72 h, read-out: IC50
[4] = Homo sapiens, A549, 72 h, read-out: IC50
[5] = Homo sapiens, NCI-H1975, 72 h, read-out: IC50
[6] = Homo sapiens, HL-60, 72 h, read-out: IC50
[7] = Homo sapiens, K562, 72 h, read-out: IC50
[8] = Homo sapiens, U-937, 72 h, read-out: IC50
[9] = Homo sapiens, HeLa, 72 h, read-out: IC50
[10] = Homo sapiens, Huh-7, 72 h, read-out: IC50
[11] = Homo sapiens, MOLT-4, 72 h, read-out: IC50
[12] = Homo sapiens, BGC-823, 72 h, read-out: IC50

SMILES	IC50 (MCF7; [3])	IC50 (A549; [4])	IC50 (NCI-H1975; [5])	IC50 (HL-60; [6])	IC50 (K562; [7])	IC50 (U-937; [8])	IC50 (HeLa; [9])	IC50 [1, 10]	IC50 (MOLT-4; [11])	IC50 [2, 12]	IC50 (NCI-H1975; nci-h1975)	IC50 (A549; a549)	IC50 (MCF7; mcf7)	IC50 (HL-60; hl-60)	IC50 (K562; k562)	IC50 (U-937; u-937)	IC50 (HeLa; hela)	IC50 ([1]; huh-7)	IC50 (MOLT-4; molt-4)	IC50 ([2]; bgc-823)
C=CCn1c(=O)/c(=C\c2ccccc2Cl)[nH]c(=O)/c1=C\c1ccccc1OC	4.7 µM	5.3 µM	9.2 µM	4.2 µM	2.5 µM	0.7 µM	5.1 µM	6.4 µM	4.4 µM	4.6 µM	–	–	–	–	–	–	–	–	–	–
C=CCn1c(=O)/c(=C\c2cccc(F)c2)[nH]c(=O)/c1=C\c1ccccc1OC	13.7 µM	19.7 µM	25.6 µM	8.89 µM	4.1 µM	2.5 µM	9.1 µM	27.2 µM	6.5 µM	5.6 µM	–	–	–	–	–	–	–	–	–	–
C=CCn1c(=O)/c(=C\c2ccccc2C(F)(F)F)[nH]c(=O)/c1=C\c1ccccc1OC	6.5 µM	7 µM	14.5 µM	4.6 µM	2.7 µM	1.5 µM	4.6 µM	9.5 µM	4.4 µM	5.1 µM	–	–	–	–	–	–	–	–	–	–
C=CCn1c(=O)/c(=C\c2cccc(Br)c2)[nH]c(=O)/c1=C\c1ccccc1OC	5.4 µM	5.4 µM	–	5.2 µM	2.4 µM	1.1 µM	5.4 µM	2.3 µM	5 µM	5.9 µM	Not Active	–	–	–	–	–	–	–	–	–
COc1ccccc1/C=c1\c(=O)[nH]/c(=C/c2cccc(Cl)c2Cl)c(=O)n1C	0.2 µM	0.2 µM	0.3 µM	0.2 µM	0.11 µM	0.1 µM	0.2 µM	0.3 µM	–	0.3 µM	–	–	–	–	–	–	–	–	–	–
C=CCn1c(=O)/c(=C\c2ccccc2F)[nH]c(=O)/c1=C\c1ccccc1OC	23 µM	–	25.1 µM	18.5 µM	5.6 µM	5.5 µM	45 µM	31.3 µM	20 µM	18.9 µM	–	Not Active	–	–	–	–	–	–	–	–
C=CCn1c(=O)/c(=C\c2ccc(Cl)c(Cl)c2)[nH]c(=O)/c1=C\c1ccccc1OC	–	–	–	–	–	–	–	–	–	–	Not Active	Not Active	Not Active	Not Active	Not Active	Not Active	Not Active	Not Active	Not Active	Not Active
CC(/C=C/C(=O)NO)=C\[C@@H](C)C(=O)c1ccc(N(C)C)cc1 [TRICHOSTATIN]	0.06 µM	0.05 µM	0.21 µM	0.08 µM	0.41 µM	0.1 µM	0.11 µM	0.1 µM	0.03 µM	0.08 µM	–	–	–	–	–	–	–	–	–	–
COc1ccccc1/C=c1/[nH]c(=O)/c(=C\c2ccccc2OC)[nH]c1=O	–	–	–	–	–	–	–	–	–	–	Not Active	Not Active	Not Active	Not Active	Not Active	Not Active	Not Active	Not Active	–	Not Active
C=CCn1c(=O)/c(=C\c2cccc(C)c2)[nH]c(=O)/c1=C\c1ccccc1OC	20.7 µM	22.7 µM	32.8 µM	16.7 µM	8.8 µM	5.1 µM	19.3 µM	21.4 µM	16 µM	20.4 µM	–	–	–	–	–	–	–	–	–	–
CC(C)(C)c1[nH]cnc1/C=c1\[nH]c(=O)/c(=C/c2ccccc2)[nH]c1=O [PLINABULIN]	0.01 µM	0.01 µM	0.011 µM	0.01 µM	0.008 µM	0.006 µM	0.01 µM	0.031 µM	–	0.009 µM	–	–	–	–	–	–	–	–	–	–
C=CCn1c(=O)/c(=C\c2cccc(Cl)c2)[nH]c(=O)/c1=C\c1ccccc1OC	5.2 µM	5.2 µM	5.1 µM	4.5 µM	2.7 µM	1.2 µM	5.5 µM	8.9 µM	4.9 µM	4.6 µM	–	–	–	–	–	–	–	–	–	–
C=CCn1c(=O)/c(=C\c2cc(F)ccc2C)[nH]c(=O)/c1=C\c1ccccc1OC	3.1 µM	4.9 µM	7.3 µM	2.6 µM	1.8 µM	1 µM	2.9 µM	5.6 µM	3.8 µM	1.6 µM	–	–	–	–	–	–	–	–	–	–
COc1ccccc1/C=c1\c(=O)[nH]/c(=C/c2ccccc2Cl)c(=O)n1C	0.2 µM	0.3 µM	0.2 µM	0.2 µM	0.11 µM	0.1 µM	0.3 µM	0.3 µM	–	0.3 µM	–	–	–	–	–	–	–	–	–	–
C=CCn1c(=O)/c(=C\c2cc(OC)c(OC)c(OC)c2)[nH]c(=O)/c1=C\c1cccc(Br)c1	–	–	–	–	–	–	–	–	–	–	Not Active	Not Active	Not Active	Not Active	Not Active	Not Active	Not Active	Not Active	Not Active	Not Active
C=CCn1c(=O)/c(=C\c2ccc(F)c(Br)c2)[nH]c(=O)/c1=C\c1ccccc1OC	–	–	–	–	–	–	–	–	–	–	Not Active	Not Active	Not Active	Not Active	Not Active	Not Active	Not Active	Not Active	Not Active	Not Active
COc1ccccc1/C=c1/[nH]c(=O)/c(=C\c2cccc(Cl)c2Cl)[nH]c1=O	–	–	–	–	–	–	–	–	–	–	Not Active	Not Active	Not Active	Not Active	Not Active	Not Active	Not Active	Not Active	–	Not Active
C=CCn1c(=O)/c(=C\c2ccccc2OC)[nH]c(=O)/c1=C\c1ccccc1OC	41.1 µM	22.4 µM	21.5 µM	15.7 µM	7.4 µM	5.1 µM	6.9 µM	21.2 µM	13.1 µM	13.4 µM	–	–	–	–	–	–	–	–	–	–
C=CCn1c(=O)/c(=C\c2cccc(Br)c2)[nH]c(=O)/c1=C\c1cccc(Br)c1	–	–	–	–	–	–	–	–	–	–	Not Active	Not Active	Not Active	Not Active	Not Active	Not Active	Not Active	Not Active	Not Active	Not Active
C=CCn1c(=O)/c(=C\c2cc(Br)ccc2F)[nH]c(=O)/c1=C\c1ccccc1OC	28.1 µM	–	–	17.4 µM	5.1 µM	4.7 µM	34.6 µM	–	12.9 µM	–	Not Active	Not Active	–	–	–	–	–	Not Active	–	Not Active
C=CCn1c(=O)/c(=C\c2ccc(C)cc2)[nH]c(=O)/c1=C\c1ccccc1OC	–	–	–	–	–	–	–	–	–	–	Not Active	Not Active	Not Active	Not Active	Not Active	Not Active	Not Active	Not Active	Not Active	Not Active
C=CCn1c(=O)/c(=C\c2ccc(Cl)c(Cl)c2)[nH]c(=O)/c1=C\c1ccccc1	–	–	–	–	–	–	–	–	–	–	Not Active	Not Active	Not Active	Not Active	Not Active	Not Active	Not Active	Not Active	Not Active	Not Active
COc1ccccc1/C=c1/[nH]c(=O)/c(=C\c2ccccc2OC)n(C)c1=O	9 µM	7 µM	16.9 µM	16.2 µM	2.2 µM	1.5 µM	–	–	–	–	–	–	–	–	–	–	Not Active	Not Active	–	Not Active
C=CCn1c(=O)/c(=C\c2cc(OC)c(OC)c(OC)c2)[nH]c(=O)/c1=C\c1ccccc1	–	–	–	–	–	–	–	–	–	–	Not Active	Not Active	Not Active	Not Active	Not Active	Not Active	Not Active	Not Active	Not Active	Not Active
